According to ChEMBL document CHEMBL3352472, “Discovery of 4-aryl-7-hydroxyindoline-based P2Y1 antagonists as novel antiplatelet agents” (J Med Chem, 2014):
Converted amounts (≈) assume the structure as drawn. The source made the active and inactive calls. No cut-off for these calls is given here.

Columns and labels:
Oryctolagus cuniculus [1] = test: Antithrombotic activity in rabbit model of electrically-induced carotid artery thrombosis assessed as reduction in thrombus formation dosed 30 mins before electrical stimulation; assay type: functional, organism-based
hERG (KCNH2) = hERG (KCNH2) (Homo sapiens, UniProt Q12809); test: Inhibition of human ERG at 1 uM by patch clamp assay
Chain of hERG (KCNH2) (Q12809 whole entry): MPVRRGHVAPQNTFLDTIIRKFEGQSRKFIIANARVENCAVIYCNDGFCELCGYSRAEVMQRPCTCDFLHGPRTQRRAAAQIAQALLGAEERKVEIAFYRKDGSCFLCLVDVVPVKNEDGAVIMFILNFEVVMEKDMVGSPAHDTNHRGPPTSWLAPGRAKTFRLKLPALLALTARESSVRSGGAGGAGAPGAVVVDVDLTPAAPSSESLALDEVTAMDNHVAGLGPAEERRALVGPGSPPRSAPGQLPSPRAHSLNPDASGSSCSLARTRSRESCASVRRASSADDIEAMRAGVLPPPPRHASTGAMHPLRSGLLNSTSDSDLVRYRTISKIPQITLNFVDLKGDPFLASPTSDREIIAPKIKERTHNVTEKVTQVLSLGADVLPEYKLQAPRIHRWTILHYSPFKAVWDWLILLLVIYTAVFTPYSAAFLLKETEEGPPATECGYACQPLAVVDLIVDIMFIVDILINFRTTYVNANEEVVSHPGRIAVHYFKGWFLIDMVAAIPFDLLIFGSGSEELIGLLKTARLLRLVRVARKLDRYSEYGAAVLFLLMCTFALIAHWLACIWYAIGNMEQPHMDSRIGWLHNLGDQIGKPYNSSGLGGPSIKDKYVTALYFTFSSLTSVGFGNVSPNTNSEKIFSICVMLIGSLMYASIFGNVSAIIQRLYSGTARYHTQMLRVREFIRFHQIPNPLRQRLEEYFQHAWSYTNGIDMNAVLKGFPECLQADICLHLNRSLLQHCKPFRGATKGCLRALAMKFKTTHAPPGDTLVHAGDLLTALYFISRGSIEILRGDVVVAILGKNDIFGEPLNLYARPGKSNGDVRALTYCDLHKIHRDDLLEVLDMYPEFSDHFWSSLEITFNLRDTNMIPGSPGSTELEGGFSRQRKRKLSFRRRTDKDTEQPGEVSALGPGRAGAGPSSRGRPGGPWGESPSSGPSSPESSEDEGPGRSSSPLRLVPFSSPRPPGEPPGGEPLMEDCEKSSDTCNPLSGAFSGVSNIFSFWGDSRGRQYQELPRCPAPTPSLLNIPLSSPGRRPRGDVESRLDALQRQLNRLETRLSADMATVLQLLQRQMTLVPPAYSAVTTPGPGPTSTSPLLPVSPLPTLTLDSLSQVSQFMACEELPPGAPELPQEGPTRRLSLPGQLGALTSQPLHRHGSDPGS

P2Y purinoceptor 2 = P2Y purinoceptor 2 (Homo sapiens, UniProt P41231); test: Antagonist activity at P2Y2 receptor (unknown origin)
Chain of P2Y purinoceptor 2 (P41231 whole entry): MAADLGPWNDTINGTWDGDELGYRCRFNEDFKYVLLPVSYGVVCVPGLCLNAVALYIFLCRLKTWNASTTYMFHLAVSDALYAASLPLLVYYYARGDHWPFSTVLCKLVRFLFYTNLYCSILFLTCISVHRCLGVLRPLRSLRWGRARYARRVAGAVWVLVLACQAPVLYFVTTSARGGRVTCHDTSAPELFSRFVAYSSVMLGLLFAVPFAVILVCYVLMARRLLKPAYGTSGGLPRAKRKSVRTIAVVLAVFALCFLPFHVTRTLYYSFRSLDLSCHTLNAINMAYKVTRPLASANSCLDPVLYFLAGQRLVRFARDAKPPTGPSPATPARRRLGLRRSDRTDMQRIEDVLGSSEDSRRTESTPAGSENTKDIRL

P2Y purinoceptor 12 = P2Y purinoceptor 12 (Homo sapiens, UniProt Q9H244); test: Antagonist activity at P2Y12 receptor (unknown origin)
Chain of P2Y purinoceptor 12 (Q9H244 whole entry): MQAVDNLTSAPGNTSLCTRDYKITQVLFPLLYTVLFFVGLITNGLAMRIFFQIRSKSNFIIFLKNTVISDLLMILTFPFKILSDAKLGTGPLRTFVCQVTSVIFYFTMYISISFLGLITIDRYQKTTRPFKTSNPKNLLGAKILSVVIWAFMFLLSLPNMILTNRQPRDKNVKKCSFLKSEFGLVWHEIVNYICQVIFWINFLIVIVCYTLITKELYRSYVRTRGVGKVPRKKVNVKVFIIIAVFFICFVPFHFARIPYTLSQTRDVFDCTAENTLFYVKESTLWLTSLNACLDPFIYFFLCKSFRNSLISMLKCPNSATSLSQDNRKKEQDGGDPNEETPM

[2] = Aqueous solubility of the compound at pH 3 using compound in amorphous solid form; assay type: physicochemical; settings: buffer
Oryctolagus cuniculus [3] = test: Induction of bleeding time in rabbit model of electrically-induced carotid artery thrombosis administered 30 mins before electrical stimulation; assay type: organism-based; settings: in vivo, 0.5 h
In short: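 Rabbits received an iv bolus plus continuous infusion (0.003 + 0.01 up to 0.3 + 1 mg/kg + mg·kg−1·h−1), started 30 min before carotid electrical stimulation and maintained throughout. Vehicle was 10% DMAc/2.5% PVP-K12/1% Pluronic F-108/D5W. Bleeding time was recorded up to 20 min after cuticle incision and expressed as fold of vehicle; mean ± SEM, n = 5–8 per group.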

P2Y purinoceptor 1 [4] = target: T1, P2Y purinoceptor 1 (Homo sapiens, UniProt P47900); test: Antagonist activity at P2Y1 receptor in washed human platelets assessed as 1 uM 2-methylthio-ADP-induced calcium flux by FLIPR assay; assay type: functional
T1 sequence (P47900 whole entry): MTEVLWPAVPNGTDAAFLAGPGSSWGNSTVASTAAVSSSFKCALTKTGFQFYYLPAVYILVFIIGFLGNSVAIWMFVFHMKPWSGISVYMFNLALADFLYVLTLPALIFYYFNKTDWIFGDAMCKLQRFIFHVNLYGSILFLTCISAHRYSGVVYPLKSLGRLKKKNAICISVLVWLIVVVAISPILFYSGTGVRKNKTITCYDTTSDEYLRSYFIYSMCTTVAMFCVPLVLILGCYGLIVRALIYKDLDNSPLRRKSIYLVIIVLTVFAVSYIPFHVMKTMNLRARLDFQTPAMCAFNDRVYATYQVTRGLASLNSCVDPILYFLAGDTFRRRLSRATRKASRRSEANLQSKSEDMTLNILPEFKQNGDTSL

[5] = Metabolic stability in human liver microsomes assessed as compound remaining at 0.5 uM after 10 mins; assay type: ADME; settings: read-out: Stability
In short: (§1)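 Compound at 0.5 μM incubated 10 min with 1 mg/mL human, rat or mouse liver microsomes; percentage of parent remaining reported.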

[6] = Metabolic stability in rat liver microsomes assessed as compound remaining at 0.5 uM after 10 mins; assay type: ADME; settings: read-out: Stability; in short: as §1
[7] = Metabolic stability in mouse liver microsomes assessed as compound remaining at 0.5 uM after 10 mins; assay type: ADME; settings: read-out: Stability; in short: as §1
[8] = Clearance in rat at 0.5 mg/kg by cassette dosing method; assay type: ADME, organism-based; design: dose 0.5 mg/kg; settings: in vivo
[9] = Volume of distribution at steady state in rat at 0.5 mg/kg by cassette dosing method; assay type: ADME, organism-based; design: dose 0.5 mg/kg; settings: in vivo, read-out: Vdss
[10] = Oral bioavailability in rat at 0.5 mg/kg by cassette dosing method; assay type: ADME, organism-based; settings: in vivo
[11] = Antagonist activity at P2Y1 receptor in platelet-enriched rabbit plasma assessed as 10 uM ADP-induced platelet aggregation preincubated for 1 min followed by ADP induction measured at 5 mins by aggregometric analysis; assay type: cell-free; settings: Oryctolagus cuniculus
Oryctolagus cuniculus [12] = test: Induction of bleeding time in rabbit model of electrically-induced carotid artery thrombosis at 0.1 mg/kg, iv + 0.033 mg/kg/hr, iv dosed 30 mins before electrical stimulation (reference value: 1 +/- 0.05); assay type: organism-based; settings: in vivo, 0.5 h
Oryctolagus cuniculus [13] = test: Induction of bleeding time in rabbit model of electrically-induced carotid artery thrombosis at 0.3 mg/kg, iv + 1 mg/kg/hr, iv dosed 30 mins before electrical stimulation (reference value: 1 +/- 0.05); assay type: organism-based; settings: in vivo, 0.5 h
Oryctolagus cuniculus [14] = test: Induction of bleeding time in rabbit model of electrically-induced carotid artery thrombosis at 90% antithrombotic dose administered 30 mins before electrical stimulation (reference value: 1 +/- 0.05); assay type: organism-based; settings: in vivo, 0.5 h
[15] = Aqueous solubility of the compound; assay type: physicochemical; settings: buffer
In short: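 Amorphous solid; solubility measured at pH 3.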

[16] = Clearance in rat at 0.5 mg/kg, iv by discrete dosing method; assay type: ADME, organism-based; design: dose 0.5 mg/kg, route intravenous; settings: in vivo
In short: (§2)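 Discrete rat PK; 0.5 mg/kg iv given in solution in DMAc/cremophor/EtOH/water (10/10/10/70).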

[17] = Volume of distribution in rat at 0.5 mg/kg, iv by discrete dosing method; assay type: ADME, organism-based; design: dose 0.5 mg/kg, route intravenous; settings: in vivo; in short: as §2
[18] = Half life in rat at 0.5 mg/kg, iv by discrete dosing method; assay type: ADME, organism-based; design: dose 0.5 mg/kg, route intravenous; settings: in vivo; in short: as §2
[19] = Oral bioavailability in rat at 15 mg/kg by discrete dosing method; assay type: ADME, organism-based; settings: in vivo
In short: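 Discrete rat PK; 15 mg/kg oral and 0.5 mg/kg iv, both in solution in DMAc/cremophor/EtOH/water (10/10/10/70).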

Oryctolagus cuniculus [20] = test: Antithrombotic activity in rabbit model of electrically-induced carotid artery thrombosis assessed as reduction in thrombus formation at 0.003 mg/kg, iv + 0.01 mg/kg/hr, iv dosed 30 mins before electrical stimulation (reference value: 3 +/- 2%); assay type: functional
Oryctolagus cuniculus [21] = test: Antithrombotic activity in rabbit model of electrically-induced carotid artery thrombosis assessed as reduction in thrombus formation at 0.01 mg/kg, iv + 0.033 mg/kg/hr, iv dosed 30 mins before electrical stimulation (reference value: 3 +/- 2%); assay type: functional
Oryctolagus cuniculus [22] = test: Antithrombotic activity in rabbit model of electrically-induced carotid artery thrombosis assessed as reduction in thrombus formation at 0.03 mg/kg, iv + 0.1 mg/kg/hr, iv dosed 30 mins before electrical stimulation (reference value: 3 +/- 2%); assay type: functional
Oryctolagus cuniculus [23] = test: Antithrombotic activity in rabbit model of electrically-induced carotid artery thrombosis assessed as reduction in thrombus formation at 0.1 mg/kg, iv + 0.033 mg/kg/hr, iv dosed 30 mins before electrical stimulation (reference value: 3 +/- 2%); assay type: functional
Oryctolagus cuniculus [24] = test: Antithrombotic activity in rabbit model of electrically-induced carotid artery thrombosis assessed as reduction in thrombus formation at 0.3 mg/kg, iv + 1 mg/kg/hr, iv dosed 30 mins before electrical stimulation (reference value: 3 +/- 2%); assay type: functional
Oryctolagus cuniculus [25] = test: Induction of bleeding time in rabbit model of electrically-induced carotid artery thrombosis at 0.003 mg/kg, iv + 0.01 mg/kg/hr, iv dosed 30 mins before electrical stimulation (reference value: 1 +/- 0.05); assay type: organism-based; settings: in vivo, 0.5 h
Oryctolagus cuniculus [26] = test: Induction of bleeding time in rabbit model of electrically-induced carotid artery thrombosis at 0.01 mg/kg, iv + 0.033 mg/kg/hr, iv dosed 30 mins before electrical stimulation (reference value: 1 +/- 0.05); assay type: organism-based; settings: in vivo, 0.5 h
Oryctolagus cuniculus [27] = test: Induction of bleeding time in rabbit model of electrically-induced carotid artery thrombosis at 0.03 mg/kg, iv + 0.1 mg/kg/hr, iv dosed 30 mins before electrical stimulation (reference value: 1 +/- 0.05); assay type: organism-based; settings: in vivo, 0.5 h
P2Y purinoceptor 1 [28] = target: T1, P2Y purinoceptor 1; test: Antagonist activity at P2Y1 receptor in platelet-enriched human plasma assessed as 10 uM ADP-induced platelet aggregation at 40 uM preincubated for 1 min followed by ADP induction measured at 5 mins by aggregometric analysis; assay type: cell-free
Oryctolagus cuniculus [29] = test: Induction of bleeding time in rabbit model of electrically-induced carotid artery thrombosis at 80% antithrombotic dose administered 30 mins before electrical stimulation (reference value: 1 +/- 0.05); assay type: organism-based; settings: in vivo, 0.5 h

| Structure (SMILES) | IC50 (P2Y purinoceptor 1 [4]) [nM] | remaining at 10 min, 0.5 µM [5] [%] | remaining at 10 min, 0.5 µM [6] [%] | remaining at 10 min, 0.5 µM [7] [%] | also measured |
| --- | --- | --- | --- | --- | --- |
| CC(C)(C)CN1CCC2(CC1)CN(c1ccccc1NC(=O)Nc1nc3ccc(Cl)nc3s1)c1c(O)cc(F)c(-c3ccc(F)cc3)c12 | 0.12 | 100 | 93 | 100 | inhibition (Oryctolagus cuniculus [1]): Active; inhibition at 1 µM (hERG (KCNH2)): 96%; IC50 (P2Y purinoceptor 2): > 10000 nM; IC50 (P2Y purinoceptor 12): > 10000 nM; solubility [2]: 3 µg/mL (≈ 4.35 µM); Activity (Oryctolagus cuniculus [3]): Non-toxic; clearance [8]: 4 mL/min/kg; Vd [9]: 2.1 L/kg; bioavailability [10]: 30%; IC50 [11]: 590 nM |
| CC1(C)CN(c2ccccc2NC(=O)Nc2ccc(OC(F)(F)F)cc2)c2c(O)cc(F)c(-c3ccc(Cl)cc3)c21 | 1.06 | 83 | 90 | 79 | fold change (FC) (Oryctolagus cuniculus [12]): 3.7; fold change (FC) (Oryctolagus cuniculus [13]): 4.7; fold change (FC) (Oryctolagus cuniculus [14]): 4.7; solubility [15]: < 1 µg/mL; clearance [16]: 1.3 mL/min/kg; Vd [17]: 0.4 L/kg; half-life [18]: 12 h; bioavailability [19]: 10%; IC50 [11]: 87 nM; inhibition (INH) (Oryctolagus cuniculus [20]): 22%; inhibition (INH) (Oryctolagus cuniculus [21]): 46%; inhibition (INH) (Oryctolagus cuniculus [22]): 50%; inhibition (INH) (Oryctolagus cuniculus [23]): 72%; inhibition (INH) (Oryctolagus cuniculus [24]): 95%; fold change (FC) (Oryctolagus cuniculus [25]): 1.1; fold change (FC) (Oryctolagus cuniculus [26]): 1.4; fold change (FC) (Oryctolagus cuniculus [27]): 2.7 |
| CC(C)(C)CN1CCC2(CC1)CN(c1ccccc1NC(=O)Nc1ccc(OC(F)(F)F)cc1)c1c(O)cc(F)c(-c3ccc(Cl)cc3)c12 | 0.16 | 78 | 72 | 74 | clearance [8]: 3.7 mL/min/kg; Vd [9]: 1.3 L/kg; bioavailability [10]: 15% |
| CC1(C)CN(c2ccccc2NC(=O)Nc2ccc(OC(F)(F)F)cc2)c2c(O)cc(F)c(-c3ncc(F)cn3)c21 | 0.3 | 41 | 61 | 42 | – |
| CC1(C)CN(c2ccccc2NC(=O)Nc2ccc(OC(F)(F)F)cc2)c2c(O)cc(F)c(-c3cc(F)nc(F)c3)c21 | 0.47 | 75 | 80 | 75 | – |
| Cc1nc(NC(=O)Nc2ccccc2N2CC(C)(C)c3c(-c4ccc(F)cc4)ccc(O)c32)cs1 | 0.08 | 95 | 55 | 52 | – |
| CC(C)(C)CN1CCC2(CC1)CN(c1ccccc1NC(=O)Nc1ccc(OC(F)(F)F)cc1)c1c(O)cc(F)c(-c3ccc(F)cc3)c12 | 0.09 | 81 | 80 | 67 | clearance [8]: 4.2 mL/min/kg; Vd [9]: 1 L/kg; bioavailability [10]: 17% |
| CC1(C)CN(c2ccccc2NC(=O)Nc2ccc(OC(F)(F)F)cc2)c2c(O)cc(F)c(-c3ccc(F)cc3)c21 | 0.23 | 73 | 84 | 77 | – |
| CC1(CO)CN(c2ccccc2NC(=O)Nc2nc3ccc(Cl)nc3s2)c2c(O)ccc(Cl)c21 (stereo unspecified) | – | – | – | – | inhibition (P2Y purinoceptor 1 [28]): 72% |
| CNC(=O)C1(C)CN(c2ccccc2NC(=O)Nc2nc3ccc(F)cc3s2)c2c(O)ccc(Cl)c21 (stereo unspecified) | – | 16 | 5 | 16 | inhibition (P2Y purinoceptor 1 [28]): 46% |
| CC(C)(C)CN1CCC2(CC1)CN(c1ccccc1NC(=O)Nc1nc3ccc(Cl)nc3s1)c1c(O)ccc(Cl)c12 | – | – | – | 84 | inhibition at 1 µM (hERG (KCNH2)): 57%; clearance [8]: 10.4 mL/min/kg; Vd [9]: 5.4 L/kg |
| CC(=O)Oc1cc2c(s1)CCN(C(C(=O)C1CC1)c1ccccc1F)C2 (stereo unspecified) | – | – | – | – | inhibition (Oryctolagus cuniculus [1]): Active; fold change (FC) (Oryctolagus cuniculus [29]): 6 |
| COC(=O)[C@H](c1ccccc1Cl)N1CCc2sccc2C1 [CLOPIDOGREL] | – | – | – | – | inhibition (Oryctolagus cuniculus [1]): Active; fold change (FC) (Oryctolagus cuniculus [29]): 6 |
| CC1(C(=O)O)CN(c2ccccc2NC(=O)Nc2nc3ccc(Cl)nc3s2)c2c(O)ccc(Cl)c21 (stereo unspecified) | – | – | – | – | inhibition (P2Y purinoceptor 1 [28]): 90% |

Second part, led by results:

| IC50 (P2Y purinoceptor 1 [4]) [nM] | remaining at 10 min, 0.5 µM [5] [%] | remaining at 10 min, 0.5 µM [6] [%] | remaining at 10 min, 0.5 µM [7] [%] | Structure (SMILES) | also measured |
| --- | --- | --- | --- | --- | --- |
| 0.33 | 87 | 89 | 83 | CC1(C)CN(c2ccccc2NC(=O)Nc2ccc(OC(F)(F)F)cc2)c2c(O)ccc(-c3ccc(F)cc3)c21 | – |
| 0.13 | 75 | 74 | 65 | CC1(C)CN(c2ccccc2NC(=O)Nc2nc3ccc(Cl)nc3s2)c2c(O)ccc(-c3ccc(F)cc3)c21 | – |
| 1.8 | 90 | 81 | 66 | CC1(C)CN(c2ccccc2NC(=O)Nc2ccc(OC(F)(F)F)cc2)c2c(O)ccc(-c3ccc(F)c(F)c3)c21 | – |
| 0.39 | 66 | 57 | 58 | CC1(C)CN(c2ccccc2NC(=O)Nc2ccc(OC(F)(F)F)cc2)c2c(O)ccc(Cl)c21 | – |
| 0.02 | 58 | 39 | 53 | CC(C)CN1CCCC1c1ccc(NC(=O)Nc2ccccc2N2CC(C)(C)c3c(-c4ccc(F)cc4)ccc(O)c32)cc1 (stereo unspecified) | clearance [8]: 34 mL/min/kg; Vd [9]: 9.8 L/kg; bioavailability [10]: 4% |
| 0.57 | 100 | 97 | 65 | CC1(C)CN(c2ccccc2NC(=O)Nc2ccc(OC(F)(F)F)cc2)c2c(O)cc(F)c(-c3ccc(C(F)(F)F)cn3)c21 | – |
